Results: ChEMBL document CHEMBL1125474, “Comparative molecular field analysis of anticoccidial triazines” (J Med Chem, 1992)

What follows are compounds tested on Eimeria tenella (assay: Minimum effective concentration for anti-coccidial activity against […] coccidian parasite Eimeria tenella in chicks expressed as mmol/kg of feed).
Format: functional
In short: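 Chicks kept on feed containing test drug, then challenged with *Eimeria tenella* oocysts. Activity is scored as the degree of lesion control in the ceca of treated, challenged birds. The lowest feed concentration that controls lesions is taken as the MEC. Values are usually reproducible within one 2-fold dilution (±0.3 in log(1/MEC)).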

SMILES	Log 1/MEC
O=c1cnn(-c2ccc(Oc3ccc(I)cc3)c(Cl)c2)c(=O)[nH]1	1.77
N#CC(c1ccc(Cl)cc1)c1c(Cl)cc(-n2ncc(=O)[nH]c2=O)cc1Cl (stereo not drawn) [DICLAZURIL]	3.61
O=c1cnn(-c2cc(Cl)c(Cc3ccc(Cl)cc3)c(Cl)c2)c(=O)[nH]1	3.18
Cc1cc(-n2ncc(=O)[nH]c2=O)ccc1C(O)c1ccccc1 (stereo not drawn)	1.01
O=c1cnn(-c2ccc(Oc3ccccc3)cc2)c(=O)[nH]1	-0.25
Cc1cc(-n2ncc(=O)[nH]c2=O)cc(Cl)c1Oc1ccc(S(=O)(=O)NC2CC2)cc1Cl	1.51
O=c1cnn(-c2cc(Cl)c(S(=O)(=O)c3ccc(Cl)cc3)c(Cl)c2)c(=O)[nH]1	2.94
O=c1cnn(-c2cc(I)cc(I)c2)c(=O)[nH]1	1.17
O=c1cnn(-c2ccc(Sc3ccc4ccccc4c3)c(Cl)c2)c(=O)[nH]1	0.48
O=c1cnn(-c2ccc(S(=O)(=O)c3ccc(Cl)cc3)cc2)c(=O)[nH]1	1.96
O=c1cnn(-c2cc(Cl)c(S(=O)(=O)N3CCOCC3)c(Cl)c2)c(=O)[nH]1	1.13
CCc1cc(-n2ncc(=O)[nH]c2=O)cc(C)c1Sc1ccc(Cl)cc1	0.79
CC(=O)c1ccc(Sc2c(C)cc(-n3ncc(=O)[nH]c3=O)cc2Cl)cc1	3.19
O=c1cnn(-c2ccc(Cl)c(C(F)(F)F)c2)c(=O)[nH]1	1.56
O=c1cnn(-c2ccc(C(O)c3ccc(Cl)cc3)c(Cl)c2)c(=O)[nH]1 (stereo not drawn)	2.26
Cc1cc(-n2ncc(=O)[nH]c2=O)cc(Cl)c1S(=O)(=O)N1CCSCC1	0.53
Cc1cc(-n2ncc(=O)[nH]c2=O)cc(C)c1Sc1ccc(Cl)cc1 [TIAZURIL]	2.86
Cc1cc(-n2ncc(=O)[nH]c2=O)cc(Cl)c1Oc1ccc(Cl)cc1	1.98
N#C[C@H](c1ccc(Cl)cc1)c1c(Cl)cc(-n2ncc(=O)[nH]c2=O)cc1Cl	3.61
O=C1c2ccccc2CSc2cc(-n3ncc(=O)[nH]c3=O)ccc21	1.04
Cc1cc(-n2ncc(=O)[nH]c2=O)cc(C)c1S(=O)(=O)c1ccc(Cl)cc1	2.59
COc1cc(OC)cc(-n2ncc(=O)[nH]c2=O)c1	-0.3
CC(C)(C)c1ccc(Sc2ccc(-n3ncc(=O)[nH]c3=O)cc2Cl)cc1	0.51

SMILES	Log 1/MEC
O=c1cnn(-c2ccc(F)c(C(F)(F)F)c2)c(=O)[nH]1	1.26
Cc1cc(-n2ncc(=O)[nH]c2=O)ccc1Oc1ccc(Br)cc1	1.7
O=c1cnn(-c2cccc(C(F)(F)F)c2)c(=O)[nH]1	0.93
CSc1ccc(Oc2c(C)cc(-n3ncc(=O)[nH]c3=O)cc2C)cc1C	2.27
Cc1cc(-n2ncc(=O)[nH]c2=O)cc(C)c1C(=O)c1ccc(Cl)cc1	1.38
C[C@@](C#N)(c1ccc(Cl)cc1)c1c(Cl)cc(-n2ncc(=O)[nH]c2=O)cc1Cl	2.62
COc1cc(-n2ncc(=O)[nH]c2=O)cc(OC)c1OC	-0.55
O=c1cnn(-c2ccc(Br)c(C(F)(F)F)c2)c(=O)[nH]1	1.35
Cc1cc(-n2ncc(=O)[nH]c2=O)ccc1Oc1ccc(S(C)(=O)=O)cc1	1.97
CCN(C)S(=O)(=O)c1ccc(Oc2c(C)cc(-n3ncc(=O)[nH]c3=O)cc2Cl)c(Cl)c1	2.11
Cc1cc(-n2ncc(=O)[nH]c2=O)cc(Cl)c1Oc1ccc(C(C)O)cc1 (stereo not drawn)	2.27
CSc1ccc(Oc2c(C)cc(-n3ncc(=O)[nH]c3=O)cc2C)cc1	2.25
COc1c(Cl)cc(-n2ncc(=O)[nH]c2=O)cc1Cl	0.06
O=c1cnn(-c2cccc(Cl)c2)c(=O)[nH]1	0.25
Cc1cc(-n2ncc(=O)[nH]c2=O)cc(C)c1S(=O)(=O)N1CCOCC1	1.39
Cc1cc(C)cc(-n2ncc(=O)[nH]c2=O)c1	0.86
N#Cc1cccc(-n2ncc(=O)[nH]c2=O)c1	0.85
Cc1cc(-n2ncc(=O)[nH]c2=O)ccc1Oc1ccc(Cl)cc1	0.74
O=c1cnn(-c2cc(Cl)cc(Cl)c2)c(=O)[nH]1	1.81
O=c1cnn(-c2ccccc2)c(=O)[nH]1	-0.42
O=c1cnn(-c2ccc(S(=O)(=O)N3CCC(O)CC3)c(Cl)c2)c(=O)[nH]1	-0.11
O=c1cnn(-c2ccc(Oc3ccc(Cl)cc3Cl)c(Cl)c2)c(=O)[nH]1	1.71
O=c1cnn(-c2ccc(Cc3ccc(Cl)cc3)c(Cl)c2)c(=O)[nH]1	1.64

SMILES	Log 1/MEC
CSc1ccc(Oc2ccc(-n3ncc(=O)[nH]c3=O)cc2Cl)cc1	1.98
CS(=O)(=O)c1c(Cl)cc(-n2ncc(=O)[nH]c2=O)cc1Cl	0.13
CC(=O)c1ccc(Oc2c(C)cc(-n3ncc(=O)[nH]c3=O)cc2Cl)cc1	2.27
O=c1cnn(-c2ccc(S(=O)(=O)N3CCOCC3)c(Cl)c2)c(=O)[nH]1	1.09
O=c1cnn(-c2ccc(S(=O)(=O)c3ccc(Br)cc3)cc2)c(=O)[nH]1	1.71
Cc1cc(-n2ncc(=O)[nH]c2=O)cc(Cl)c1S(=O)(=O)N(C)C	0.76
O=c1cnn(-c2ccc(S(=O)(=O)c3ccccc3)cc2)c(=O)[nH]1	1.04
O=C(c1ccc(Cl)cc1)c1c(Cl)cc(-n2ncc(=O)[nH]c2=O)cc1Cl	2.9
CSc1ccc(Oc2ccc(-n3ncc(=O)[nH]c3=O)cc2C)cc1	2.23
O=c1cnn(-c2ccc(Sc3ccc(Cl)cc3)c(Cl)c2)c(=O)[nH]1	2.26
O=c1cnn(-c2ccc(S(=O)(=O)c3ccc(Cl)cc3)c(Cl)c2)c(=O)[nH]1	2.3
O=c1cnn(-c2cc(Cl)c(Sc3ccc(Cl)cc3)c(Cl)c2)c(=O)[nH]1	3.3
O=c1cnn(-c2ccc([N+](=O)[O-])cc2)c(=O)[nH]1	-0.03
O=c1cnn(-c2ccc(S(=O)(=O)N3CCCCC3)c(Cl)c2)c(=O)[nH]1	0.17
O=c1cnn(-c2ccc(Cl)c(Cl)c2)c(=O)[nH]1	0.63
Cc1cc(-n2ncc(=O)[nH]c2=O)cc(Cl)c1S(=O)(=O)c1ccc(Cl)cc1	1.71
Cc1cc(Cl)cc(-n2ncc(=O)[nH]c2=O)c1	1.2
Cc1cc(-n2ncc(=O)[nH]c2=O)cc(C)c1[S+]([O-])c1ccc(Cl)cc1 (stereo not drawn)	2.58
Cc1cc(-n2ncc(=O)[nH]c2=O)cc(Cl)c1Sc1ccc(Cl)cc1	3.28
Cc1cc(-n2ncc(=O)[nH]c2=O)ccc1Oc1ccc(Cl)cc1Cl	1.69
CS(=O)(=O)c1ccc(-n2ncc(=O)[nH]c2=O)cc1	-0.27
O=c1cnn(-c2ccc(Oc3ccc4cc(Br)ccc4c3)c(Cl)c2)c(=O)[nH]1	1.77
